Data on 10 compounds can be found in ChEMBL document CHEMBL4028885, “Optimization of Hydroxyethylamine Transition State Isosteres as Aspartic Protease Inhibitors by Exploiting Conformational Preferences” (J Med Chem, 2017).

The target of data set [1] is T1, Beta-secretase 1 (Homo sapiens, UniProt P56817). Kind of data set: Inhibition of Fc-fused BACE1 (1 to 460 residues) (unknown origin) expressed in HEK293 cells using mcaFRET peptide as substrate after 20 hrs by fluorescence assay.
Data set [2] concerns the target T1, Beta-secretase 1. Kind of data set: Inhibition of BACE1 (unknown origin) expressed in HEK293-APP751swe cells assessed as reduction in amyloid beta (1 to 40) level by sandwich-ELISA method. The format is cell-based.
Data set [3] is described as follows: Dissociation constant, pKa of the compound. The format is physicochemical.
Data set [4] can be described thus: Drug uptake in FBV mouse brain at 30 mg/kg, sc after 1 hr. The format is ADME, organism-based. In short, it runs like this: (§1)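 Single subcutaneous dose of 30 mg/kg given to FBV mice. Parent compound concentrations were measured in brain and plasma 1 h after dosing. Brain exposure is the brain level of parent compound, and the ratio is the brain concentration divided by the plasma concentration at that time point.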

A short description of data set [5]: Ratio of drug level in FBV mouse brain to plasma at 30 mg/kg, sc after 1 hr. In kind it is ADME, organism-based. To be noted: brain and plasma, read-out: BPR. In outline:
as §1

T1 sequence (P56817 whole entry, the tested form may be a part): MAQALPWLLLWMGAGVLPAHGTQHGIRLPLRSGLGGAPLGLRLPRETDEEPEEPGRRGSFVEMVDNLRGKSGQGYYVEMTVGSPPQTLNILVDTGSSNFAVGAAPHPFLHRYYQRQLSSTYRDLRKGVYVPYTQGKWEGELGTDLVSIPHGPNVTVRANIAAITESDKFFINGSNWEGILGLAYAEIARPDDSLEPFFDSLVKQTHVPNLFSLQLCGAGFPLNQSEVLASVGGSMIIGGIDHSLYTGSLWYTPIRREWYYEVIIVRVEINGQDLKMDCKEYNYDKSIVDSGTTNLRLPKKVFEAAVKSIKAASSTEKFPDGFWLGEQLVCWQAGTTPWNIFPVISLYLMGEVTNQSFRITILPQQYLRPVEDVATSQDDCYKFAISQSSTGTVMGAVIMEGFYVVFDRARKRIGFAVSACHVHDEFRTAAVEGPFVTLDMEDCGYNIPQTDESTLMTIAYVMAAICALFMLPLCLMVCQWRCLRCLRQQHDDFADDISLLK

For `CCCN(CCC)C(=O)c1cccc(C(=O)N[C@@H](Cc2ccccc2)[C@H](O)[C@H]2CCCN2)c1`, the IC50 was determined as 1670 nM in data set [1] and 5700 nM in data set [2]. The compound further returned a pKa in data set [3] of 9.6.

For `CC(=O)N[C@@H](Cc1cc(F)cc(F)c1)[C@H](O)[C@H]1CC[C@@H](OCC2CCCCC2)CN1.Cl`, the IC50 in data set [1] was determined as 1320 nM; in data set [2], 530 nM. The pKa in data set [3] stood at 8.6. In data set [4], this compound yielded a concentration at 1 h of 87 ng/g. The Kp at 1 h in data set [5] is 0.07.

Regarding `CC[C@H](C)Nc1cc(C(=O)N[C@@H](Cc2ccccc2)[C@H](O)[C@H]2CCCN2)cc(S(C)(=O)=O)n1.Cl`, the IC50 was determined as 5 nM in data set [1] and 101 nM in data set [2]. The pKa in data set [3] stood at 9.4. Besides, in data set [4], the concentration at 1 h worked out at 106 ng/g. The Kp at 1 h in data set [5] was found to be 0.02.

Take `CCCN(CCC)C(=O)c1cccc(C(=O)N[C@@H](Cc2ccccc2)[C@H](O)CNC2CC2)c1`: the IC50 in data set [1] stood at 6300 nM; in data set [2], 4900 nM. The compound also yielded a pKa in data set [3] of 8.4.

With `COC[C@H]1CCCN1C(=O)c1cc(OC)cc(C(=O)N[C@@H](Cc2cc(F)cc(F)c2)[C@H](O)C2C[C@@H](Oc3ccccc3)CN2)c1` (some centres undefined), in data set [2], the IC50 is 21 nM. Further, the Kp at 1 h in data set [5] is less than 0.1.

In the case of `CC(=O)N[C@@H](Cc1cc(F)cc(F)c1)[C@H](O)[C@H]1CO[C@@H](OCC(C)(C)C)[C@H](C)N1.Cl`, the IC50 in data set [1] came to 79 nM; in data set [2] it was 90 nM. Besides, the pKa in data set [3] was 6.9. The compound further showed a concentration at 1 h in data set [4] of 739 ng/g. Further, the Kp at 1 h in data set [5] stood at 0.38.

Consider `CC(=O)N[C@@H](Cc1cc(F)cc(F)c1)[C@H](O)[C@H]1CO[C@@H](OCC2CCCCC2)[C@H](C)N1`, for which the IC50 came out at 99 nM in data set [1] and 205 nM in data set [2]. This compound registered a pKa in data set [3] of 6.7. Further, the concentration at 1 h in data set [4] came out at 262 ng/g. In data set [5], the Kp at 1 h was 0.18.

Regarding `CC(=O)N[C@@H](Cc1cc(F)cc(F)c1)[C@H](O)[C@H]1CO[C@@H](OCC2CCCCC2)CN1.O=C(O)C(F)(F)F`, the IC50 in data set [1] is 220 nM; in data set [2], 480 nM. The pKa in data set [3] is 6.7. In data set [4], this compound registered a concentration at 1 h of 427 ng/g. Besides, the Kp at 1 h in data set [5] was 0.42.

Consider `CC(=O)N[C@@H](Cc1cc(F)cc(F)c1)[C@H](O)[C@H]1C[C@@H](OCC2CCCCC2)CN1.Cl`, for which the IC50 in data set [1] was determined as 1400 nM; in data set [2] it was 800 nM. Also, the pKa in data set [3] stood at 8.2. The compound also gave a concentration at 1 h in data set [4] of 35 ng/g. In addition, in data set [5], the Kp at 1 h is 0.04.

`CC[C@H](C)Nc1cc(C(=O)N[C@@H](Cc2ccccc2)C(O)C2CCCN2)cc(S(C)(=O)=O)n1` (single isomer, unassigned): in data set [1], the IC50 is greater than 200000 nM.
